Experiments:
Assay type in all cases: functional
Set-up in all cases: scale not given: the % may be the effect or the level left
[1] = tested on: Mycobacterium tuberculosis; assay: Antimycobacterial activity against Mycobacterium tuberculosis H37Rv assessed as reduction in relative light units at 5 ug/ml after 72 hrs by LRP assay
Procedure, shortened: (§1)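 Luciferase reporter phage assay on M. tuberculosis (H37Rv, or clinical isolates resistant to S, H, R and E). Each sample had two drug-free controls and four drug concentrations, incubated 72 h at 37 °C. High-titer phAE129 phage plus 0.1 M CaCl₂ was added, then 4 h at 37 °C. Equal volume D-luciferin (0.3 mM, pH 4.5 citrate) was added; RLU integrated 10 s, duplicate mean; % RLU reduction vs control.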

[2] = tested on: Mycobacterium tuberculosis; assay: Antimycobacterial activity against Mycobacterium tuberculosis H37Rv assessed as reduction in relative light units at 0.05 ug/ml after 72 hrs by LRP assay; procedure, shortened: as §1
[3] = tested on: Mycobacterium tuberculosis; assay: Antimycobacterial activity against Mycobacterium tuberculosis H37Rv assessed as reduction in relative light units at 0.5 ug/ml after 72 hrs by LRP assay; procedure, shortened: as §1
[4] = tested on: Mycobacterium tuberculosis; assay: Antimycobacterial activity against Mycobacterium tuberculosis H37Rv assessed as reduction in relative light units at 10 ug/ml after 72 hrs by LRP assay; procedure, shortened: as §1

## O=C(N/N=C1\C=CCO1)c1ccc(N2CCOCC2)cc1
[1]
  Activity: 98.41%
[2]
  Activity: 15.04%
[3]
  Activity: 96.9%
[4]
  Activity: 97.55%

## O=C(N/N=C\C=C\c1ccccc1)c1ccc(N2CCOCC2)cc1
[1]
  Activity: 97.82%
[2]
  Activity: 63.16%
[3]
  Activity: 98.96%
[4]
  Activity: 97.32%

## O=C(N/N=C/c1cccc([N+](=O)[O-])c1)c1ccc(N2CCOCC2)cc1
[1]
  Activity: 98.4%
[2]
  Activity: 9.118%
[3]
  Activity: 98.04%
[4]
  Activity: 98.4%

## O=C(N/N=C/c1ccc(Cl)cc1)c1ccc(N2CCOCC2)cc1
[1]
  Activity: 98.38%
[2]
  Activity: 78.09%
[3]
  Activity: 98.02%
[4]
  Activity: 99.26%

## COc1cc(/C=N/NC(=O)c2ccc(N3CCOCC3)cc2)cc(OC)c1OC
[1]
  Activity: 97.59%
[2]
  Activity: 49.68%
[3]
  Activity: 96.51%
[4]
  Activity: 97.77%

## O=C(N/N=C/c1ccc(O)cc1)c1ccc(N2CCOCC2)cc1
[1]
  Activity: 97.53%
[2]
  Activity: 51.79%
[3]
  Activity: 77.81%
[4]
  Activity: 97.24%

## CN(C)c1ccc(/C=N/NC(=O)c2ccc(N3CCOCC3)cc2)cc1
[1]
  Activity: 98.49%
[2]
  Activity: 20.85%
[3]
  Activity: 98.09%
[4]
  Activity: 98.82%

## COc1ccc(/C=N/NC(=O)c2ccc(N3CCOCC3)cc2)cc1
[1]
  Activity: 98.1%
[2]
  Activity: 30.04%
[3]
  Activity: 96.24%
[4]
  Activity: 97.18%

## Cc1ccc(/C=N/NC(=O)c2ccc(N3CCOCC3)cc2)cc1
[1]
  Activity: 97.75%
[2]
  Activity: 24.19%
[3]
  Activity: 97.29%
[4]
  Activity: 98.18%

## O=C(N/N=C/c1ccc(F)cc1)c1ccc(N2CCOCC2)cc1
[1]
  Activity: 98.98%
[2]
  Activity: 96.78%
[3]
  Activity: 98.22%
[4]
  Activity: 99.09%

## NNC(=O)c1ccncc1 [ISONIAZID]
[1]
  Activity: 99.01%
[2]
  Activity: 96%
[3]
  Activity: 98.42%
[4]
  Activity: 98.99%

— ChEMBL document CHEMBL1154054, “Novel 4-(morpholin-4-yl)-N'-(arylidene)benzohydrazides: synthesis, antimycobacterial activity and QSAR investigations” (Eur J Med Chem, 2009)
